In ChEMBL document CHEMBL1127042, “Molecular size and flexibility as determinants of selectivity in the oxidation of N-methyl-4-phenyl-1,2,3,6-tetrahydropyridine analogs by monoamine oxidase A and B” (J Med Chem, 1993):

Key:
[1] = substrate: CN1CC=C(Cc2cccs2)CC1; experiment: (§1) Michaelis-Menten constant against MAO A.
Procedure, shortened: (§2)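 Human liver MAO A expressed in yeast, purified. Initial oxidation rates measured polarographically (O2 uptake) at 30 °C in sodium phosphate buffer, pH 7.2, with 0.2% (w/v) Brij-35. Enzyme was added last to start the reaction, and its amount was set so rates were read within 60-120 s. Vmax came from double-reciprocal plots. TN was Vmax divided by flavin content. Flavin content was found from the optical density change on anaerobic reduction by kynuramine.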

[2] = substrate: CN1CC=C(c2ccc3ccccc3c2)CC1; experiment: as §1; procedure, shortened: as §2
[3] = substrate: CN1CC=C(Cc2ccsc2)CC1; experiment: as §1; procedure, shortened: as §2
[4] = substrate: CN1CC=C(c2ccsc2)CC1; experiment: as §1; procedure, shortened: as §2
[5] = substrate: CN1CC=C(Cc2ccccc2)CC1; experiment: as §1; procedure, shortened: as §2
[6] = substrate: NCCC(=O)c1ccccc1N; experiment: as §1; procedure, shortened: as §2
[7] = substrate: CN1CC=C(CCc2ccccc2)CC1; experiment: as §1; procedure, shortened: as §2
[8] = substrate: CN1CC=C(c2cccc3ccccc23)CC1; experiment: as §1; procedure, shortened: as §2
[9] = substrate: CN1CC=C(CCc2ccsc2)CC1; experiment: as §1; procedure, shortened: as §2
[10] = substrate: CN1CC=C(c2cccs2)CC1; experiment: as §1; procedure, shortened: as §2
[11] = substrate: CN1CC=C(Cc2cccc3ccccc23)CC1; experiment: as §1; procedure, shortened: as §2
[12] = substrate: NCc1ccccc1; experiment: as §1; procedure, shortened: as §2
[13] = substrate: CN1CC=C(CCc2ccc3ccccc3c2)CC1; experiment: as §1; procedure, shortened: as §2
[14] = substrate: CN1CC=C(CCc2cccs2)CC1; experiment: as §1; procedure, shortened: as §2
[15] = substrate: CN1CC=C(CCc2cccc3ccccc23)CC1; experiment: as §1; procedure, shortened: as §2
[16] = substrate: CN1CC=C(Cc2ccc3ccccc3c2)CC1; experiment: as §1; procedure, shortened: as §2
[17] = substrate: CN1CC=C(Cc2cccs2)CC1; experiment: (§3) Michaelis-Menten constant against MAO B.; parameters: species or system Bos taurus
Procedure, shortened: (§4)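 Beef liver MAO B, purified. Initial oxidation rates measured polarographically at 30 °C in sodium phosphate buffer, pH 7.2, with 0.2% (w/v) Brij-35. The reaction was started by adding enzyme, dosed so rates were measurable within 60-120 s. Vmax came from double-reciprocal plots. Turnover number was Vmax per flavin content. Flavin content came from the optical density change on anaerobic reduction by benzylamine.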

[18] = substrate: CN1CC=C(c2ccc3ccccc3c2)CC1; experiment: as §3; parameters: species or system Bos taurus; procedure, shortened: as §4
[19] = substrate: CN1CC=C(Cc2ccsc2)CC1; experiment: as §3; parameters: species or system Bos taurus; procedure, shortened: as §4
[20] = substrate: CN1CC=C(c2ccsc2)CC1; experiment: as §3; parameters: species or system Bos taurus; procedure, shortened: as §4
[21] = substrate: CN1CC=C(Cc2ccccc2)CC1; experiment: as §3; parameters: species or system Bos taurus; procedure, shortened: as §4
[22] = substrate: NCCC(=O)c1ccccc1N; experiment: as §3; parameters: species or system Bos taurus; procedure, shortened: as §4
[23] = substrate: CN1CC=C(CCc2ccccc2)CC1; experiment: as §3; parameters: species or system Bos taurus; procedure, shortened: as §4
[24] = substrate: CN1CC=C(c2cccc3ccccc23)CC1; experiment: as §3; parameters: species or system Bos taurus; procedure, shortened: as §4
[25] = substrate: CN1CC=C(CCc2ccsc2)CC1; experiment: as §3; parameters: species or system Bos taurus; procedure, shortened: as §4
[26] = substrate: CN1CC=C(c2cccs2)CC1; experiment: as §3; parameters: species or system Bos taurus; procedure, shortened: as §4
[27] = substrate: CN1CC=C(Cc2cccc3ccccc23)CC1; experiment: as §3; parameters: species or system Bos taurus; procedure, shortened: as §4
[28] = substrate: NCc1ccccc1; experiment: as §3; parameters: species or system Bos taurus; procedure, shortened: as §4
[29] = substrate: CN1CC=C(CCc2ccc3ccccc3c2)CC1; experiment: as §3; parameters: species or system Bos taurus; procedure, shortened: as §4
[30] = substrate: CN1CC=C(CCc2cccs2)CC1; experiment: as §3; parameters: species or system Bos taurus; procedure, shortened: as §4
[31] = substrate: CN1CC=C(CCc2cccc3ccccc23)CC1; experiment: as §3; parameters: species or system Bos taurus; procedure, shortened: as §4
[32] = substrate: CN1CC=C(Cc2ccc3ccccc3c2)CC1; experiment: as §3; parameters: species or system Bos taurus; procedure, shortened: as §4

B1: Amine oxidase [flavin-containing] A (Homo sapiens) (protein)
chain: MENQEKASIAGHMFDVVVIGGGISGLSAAKLLTEYGVSVLVLEARDRVGGRTYTIRNEHVDYVDVGGAYVGPTQNRILRLSKELGIETYKVNVSERLVQYVKGKTYPFRGAFPPVWNPIAYLDYNNLWRTIDNMGKEIPTDAPWEAQHADKWDKMTMKELIDKICWTKTARRFAYLFVNINVTSEPHEVSALWFLWYVKQCGGTTRIFSVTNGGQERKFVGGSGQVSERIMDLLGDQVKLNHPVTHVDQSSDNIIIETLNHEHYECKYVINAIPPTLTAKIHFRPELPAERNQLIQRLPMGAVIKCMMYYKEAFWKKKDYCGCMIIEDEDAPISITLDDTKPDGSLPAIMGFILARKADRLAKLHKEIRKKKICELYAKVLGSQEALHPVHYEEKNWCEEQYSGGCYTAYFPPGIMTQYGRVIRQPVGRIFFAGTETATKWSGYMEGAVEAGERAAREVLNGLGKVTEKDIWVQEPESKDVPAVEITHTFWERNLPSVSGLLKIIGFSTSVTALGFVLYKYKLLPRS
- Km [1]: 48 µM
- Km [2]: 4.6 µM
- Km [3]: 136 µM
- Km [4]: 102 µM
- Km [5]: 66 µM
- Km [6]: 170 µM
- Km [7]: 120 µM
- Km [8]: 74 µM
- Km [9]: 130 µM
- Km [10]: 188 µM
- Km [11]: 167 µM
- Km [12]: 780 µM
- Km [13]: 43 µM
- Km [14]: 108 µM
- Km [15]: 76 µM
- Km [16]: 36 µM

B2: Amine oxidase [flavin-containing] B (Bos taurus) (protein)
chain: MSSKCDVVVVGGGISGMAAAKLLHDSGLNVIVLEARDRVGGRTYTLRNQKVKYVDLGGSYVGPTQNHILRLSKELGLETYKVNEVERLIHHTKGKSYPFRGSFPSVWNPITYLDHNNLWRTMDDMGREIPSDAPWKAPLAEQWDLMTMKELLDKICWTESSKQLAILFVNLCVTAEIHEVSALWFLWYVKQCGGTTRIFSTSNGGQERKFVGGSGQVSERIMDLLGDRVKLERPVIHIDQTGENVLVETLNHELYEAKYVISAVPPVLGMKIHFNPPLPMMRNQLITRVPLGSVIKSIVYYKEPFWRNMDYCGSMIIEGEEAPVAYALDDTKPDGSYPAIIGFILAHKARKLARLTKEERLKKLCDLYAKVLGSQEALHPVHYEEKNWCEEQYSGGCYTSYFPPGIMTQYGRVLRQPVGRIYFAGTETATHWSGYMEGAVEAGERAAREILHAMGKIPEDEIWLPEPESVDVPAKPITTTFLQRHLPSVPGLLKLIGLTTIFSATALGFLAHKRGLLVRI
- Km [17]: 102 µM
- Km [18]: 730 µM
- Km [19]: 195 µM
- Km [20]: 26 µM
- Km [21]: 154 µM
- Km [22]: 84 µM
- Km [23]: 54 µM
- Km [24]: 110 µM
- Km [25]: 57 µM
- Km [26]: 168 µM
- Km [27]: 850 µM
- Km [28]: 290 µM
- Km [29]: 1030 µM
- Km [30]: 49 µM
- Km [31]: 1280 µM
- Km [32]: 840 µM
